The values that follow come from ChEMBL document CHEMBL4680373, “Evaluation of 5-(Trifluoromethyl)-1,2,4-oxadiazole-Based Class IIa HDAC Inhibitors for Huntington's Disease” (ACS Med Chem Lett, 2021).

≈ marks a conversion by molar mass, not a printed value.

Series [1] addresses T1, Protein deacetylase HDAC6 (Homo sapiens, UniProt Q9UBN7).
T1 sequence (Q9UBN7 whole entry): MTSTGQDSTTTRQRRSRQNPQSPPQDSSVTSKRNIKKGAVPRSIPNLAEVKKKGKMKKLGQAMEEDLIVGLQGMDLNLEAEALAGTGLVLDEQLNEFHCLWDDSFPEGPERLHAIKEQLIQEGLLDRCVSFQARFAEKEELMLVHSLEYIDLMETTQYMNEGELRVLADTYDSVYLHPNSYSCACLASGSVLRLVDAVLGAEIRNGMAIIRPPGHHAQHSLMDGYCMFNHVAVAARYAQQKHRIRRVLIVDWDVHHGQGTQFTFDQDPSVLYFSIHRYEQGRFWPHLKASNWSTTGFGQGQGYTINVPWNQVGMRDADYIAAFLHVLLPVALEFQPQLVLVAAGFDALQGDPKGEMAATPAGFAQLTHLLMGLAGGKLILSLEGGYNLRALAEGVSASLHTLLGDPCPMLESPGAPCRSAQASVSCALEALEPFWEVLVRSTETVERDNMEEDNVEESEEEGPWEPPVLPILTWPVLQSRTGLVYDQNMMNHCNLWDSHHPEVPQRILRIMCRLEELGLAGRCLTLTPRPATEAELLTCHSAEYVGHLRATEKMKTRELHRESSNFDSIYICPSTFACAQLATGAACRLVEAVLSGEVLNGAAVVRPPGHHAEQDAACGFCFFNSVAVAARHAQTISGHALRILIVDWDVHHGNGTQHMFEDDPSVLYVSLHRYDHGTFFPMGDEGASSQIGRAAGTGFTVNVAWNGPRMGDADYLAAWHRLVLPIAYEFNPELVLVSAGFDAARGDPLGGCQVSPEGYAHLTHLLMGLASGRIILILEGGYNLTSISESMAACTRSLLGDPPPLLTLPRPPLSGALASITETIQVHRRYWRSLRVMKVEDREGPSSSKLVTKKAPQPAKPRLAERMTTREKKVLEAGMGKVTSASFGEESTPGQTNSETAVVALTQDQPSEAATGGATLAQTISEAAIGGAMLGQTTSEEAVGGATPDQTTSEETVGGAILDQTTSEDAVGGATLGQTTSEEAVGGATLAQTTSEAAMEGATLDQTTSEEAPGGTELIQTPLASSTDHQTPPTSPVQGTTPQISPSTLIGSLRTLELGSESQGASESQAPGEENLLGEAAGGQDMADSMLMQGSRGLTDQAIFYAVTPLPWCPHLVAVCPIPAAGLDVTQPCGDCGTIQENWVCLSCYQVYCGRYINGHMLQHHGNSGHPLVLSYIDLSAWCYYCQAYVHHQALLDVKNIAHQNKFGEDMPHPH
As to the kind of experiment: Inhibition of HDAC6 (unknown origin) expressed in human HEK-Freestyle cells using Boc-Lys(Ac) as substrate by fluorogenic assay. In kind it is cell-based. Summed up:
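HDAC6 was supplied as lysate of HEK cells overexpressing the enzyme. Activity was read with the class I/IIb-specific fluorogenic substrate Boc-Lys-(Ac)-AMC. IC50 is the geometric mean of three experiments.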

The nature of series [2]: Kinetic solubility of the compound. In kind it is physicochemical. The note with it: read-out: Kinetic_solubility.
Series [3] concerns the target T2, Muscarinic acetylcholine receptor M3 (Homo sapiens, UniProt P20309). In words: Displacement of [3H]4-DAMP from human recombinant M3 receptor at 10 uM incubated for 1 hr by radiometric scintillation counting analysis. The method in brief:
(§1)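 Broad selectivity panel of binding, cellular, functional and enzymatic assays run by a contract lab. Each test was done at a single 10 μM concentration and reported as percent inhibition.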
Target sequence in this assay (P20309 whole entry, looked up): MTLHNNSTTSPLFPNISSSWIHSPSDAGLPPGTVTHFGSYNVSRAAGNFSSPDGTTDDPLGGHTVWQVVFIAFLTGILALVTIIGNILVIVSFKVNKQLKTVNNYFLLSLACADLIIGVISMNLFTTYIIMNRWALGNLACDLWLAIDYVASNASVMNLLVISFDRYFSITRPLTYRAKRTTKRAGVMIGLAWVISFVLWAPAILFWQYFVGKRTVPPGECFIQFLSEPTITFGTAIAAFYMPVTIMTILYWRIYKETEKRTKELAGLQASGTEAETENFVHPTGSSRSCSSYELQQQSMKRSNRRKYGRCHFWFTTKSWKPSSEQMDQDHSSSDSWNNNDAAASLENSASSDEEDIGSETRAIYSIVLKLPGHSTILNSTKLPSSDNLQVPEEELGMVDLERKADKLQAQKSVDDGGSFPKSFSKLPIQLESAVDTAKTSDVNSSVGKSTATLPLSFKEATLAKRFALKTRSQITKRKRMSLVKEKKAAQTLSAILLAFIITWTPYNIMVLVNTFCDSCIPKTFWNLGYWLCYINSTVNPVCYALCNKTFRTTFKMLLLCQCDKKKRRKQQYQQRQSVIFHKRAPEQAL

Series [4] addresses Cav1.2 (voltage-dependent L-type calcium channel subunit alpha-1C) (Rattus norvegicus, UniProt P22002). In words: Displacement of [3H]Diltiazem from Cav1.2 in rat brain at 10 uM incubated for 120 mins by radiometric scintillation counting analysis. In kind it is tissue-based. Particulars: probe [3H]Diltiazem; call rule not given here. Summed up:
as §1

For series [5], the target named is T2, Muscarinic acetylcholine receptor M3. As to the kind of experiment: Displacement of [3H]4-DAMP from human recombinant M3 receptor incubated for 1 hr by radiometric scintillation counting analysis.
Target sequence in this assay (P20309 whole entry): as the sequence (P20309 whole entry, looked up) above
A further series addresses Cytochrome P450 2C19 (Homo sapiens, UniProt P33261). As to the kind of experiment: Inhibition of CYP2C19 in human liver microsomes using (S)-(+)-mephenytoin as substrate incubated for 30 mins by LC-MS/MS analysis. It counts as ADME.
In a further series the target is Cytochrome P450 2D6 (Homo sapiens, UniProt P10635). As to the kind of experiment: Inhibition of CYP2D6 in human liver microsomes using dextromethorphan as substrate incubated for 15 mins by LC-MS/MS analysis. It counts as ADME.
Cytochrome P450 2D6, sequence (P10635 whole entry): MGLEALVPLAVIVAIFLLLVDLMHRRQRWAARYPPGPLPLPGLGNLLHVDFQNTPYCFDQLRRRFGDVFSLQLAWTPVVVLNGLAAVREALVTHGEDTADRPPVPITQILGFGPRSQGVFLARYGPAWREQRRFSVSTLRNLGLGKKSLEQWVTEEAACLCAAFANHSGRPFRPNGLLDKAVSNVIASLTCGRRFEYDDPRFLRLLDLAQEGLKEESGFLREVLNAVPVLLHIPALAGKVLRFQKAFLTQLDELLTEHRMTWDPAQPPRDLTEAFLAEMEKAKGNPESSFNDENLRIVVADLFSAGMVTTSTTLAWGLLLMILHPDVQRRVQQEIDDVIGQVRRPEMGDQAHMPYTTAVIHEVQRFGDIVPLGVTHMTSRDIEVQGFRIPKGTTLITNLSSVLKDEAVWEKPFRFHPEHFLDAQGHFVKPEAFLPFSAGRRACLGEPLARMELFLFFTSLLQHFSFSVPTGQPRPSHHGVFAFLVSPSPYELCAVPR
The nature of series [6]: Metabolic stability of the compound in mouse blood. It counts as ADME, tissue-based.
Series [7] in a line: Plasma clearance in C57BL/6J mouse at 3.3 mg/kg, iv by LC-MS/MS analysis. In kind it is ADME, organism-based. The method in brief: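 Fed male C57Bl/6 mice dosed once intravenously at 3.3 mg/kg and by oral gavage at 11.5 mg/kg. Compound levels were quantified to derive PK parameters.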
A short description of series [8]: Tmax in C57BL/6J mouse blood at 11.5 mg/kg, po administered via gavage by LC-MS/MS analysis. In kind it is ADME, organism-based.
The nature of series [9]: In vivo inhibition of Class 1 HDAC in C57BL/6J mouse brain assessed as increase in histone H3/H4 acetylation administered orally via gavage measured after 2 hrs by western blot analysis. It counts as organism-based. Particulars: po, dose 10-100 mg/kg. Summed up:
(§2)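 Brain samples were taken 2 h after single oral gavage doses (10, 30, 100 mg/kg). Western blots probed H3, H4 and tubulin acetylation, each normalized to its own total-protein band. Comparison was against samples taken 5 min after a 10 mg/kg dose.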

Series [10] is described as follows: In vivo inhibition of Class 2B HDAC in C57BL/6J mouse brain assessed as increase in tubulin acetylation administered orally via gavage measured after 2 hrs by western blot analysis. It counts as organism-based. Particulars: po, dose 10-100 mg/kg. Summed up:
as §2

Series [11] is described as follows: Toxicity in CBAxC57BL/6J mouse assessed as effect on body weight at 10 to 100 mg/kg, po bid for 14.5 days. In kind it is organism-based. Particulars: in vivo, 348 h, dose 10-100 mg/kg, time 14.5 day. Summed up: (§3)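 R6/2 HD mice and wild-type littermates, male and female, were dosed orally b.i.d. at 10, 30 or 100 mg/kg or with vehicle for 14.5 days. Vehicle was 10% (w/v) hydroxypropyl-β-cyclodextrin in 50 mM citrate buffer. Body weight, body temperature, passive observations and active manipulation scores were recorded. Blood and brain were collected 2 h after the final dose.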

Series [12] can be described thus: Toxicity in CBAxC57BL/6J mouse assessed as effect on body temperature at 10 to 100 mg/kg, po bid for 14.5 days. It counts as organism-based. Particulars: in vivo, 348 h, dose 10-100 mg/kg, time 14.5 day. The method in brief: as §3
Series [13] in a line: Toxicity in CBAxC57BL/6J mouse assessed as effect on locomotor activity at 10 to 100 mg/kg, po bid for 14.5 days. In kind it is organism-based. Particulars: in vivo, 348 h, dose 10-100 mg/kg, time 14.5 day. Summed up: as §3
Series [14] can be described thus: Toxicity in CBAxC57BL/6J mouse assessed as effect on straub tail at 10 to 100 mg/kg, po bid for 14.5 days. It counts as organism-based. Particulars: in vivo, 348 h, dose 10-100 mg/kg, time 14.5 day. Summed up:
as §3

Series [15] can be described thus: Toxicity in CBAxC57BL/6J mouse assessed as effect on stereotypy at 10 to 100 mg/kg, po bid for 14.5 days. It counts as organism-based. The note with it: in vivo, 348 h, dose 10-100 mg/kg, time 14.5 day. The method in brief: as §3
The nature of series [16]: Toxicity in CBAxC57BL/6J mouse assessed as effect on loss of paw pull at 10 to 100 mg/kg, po bid for 14.5 days. In kind it is organism-based. Particulars: in vivo, 348 h, dose 10-100 mg/kg, time 14.5 day. The method in brief:
as §3

Series [17] can be described thus: Toxicity in CBAxC57BL/6J mouse assessed as effect on touch escape at 10 to 100 mg/kg, po bid for 14.5 days. It counts as organism-based. Particulars: in vivo, 348 h, dose 10-100 mg/kg, time 14.5 day. Summed up: as §3

Cav1.2 (voltage-dependent L-type calcium channel subunit alpha-1C), sequence (P22002 whole entry): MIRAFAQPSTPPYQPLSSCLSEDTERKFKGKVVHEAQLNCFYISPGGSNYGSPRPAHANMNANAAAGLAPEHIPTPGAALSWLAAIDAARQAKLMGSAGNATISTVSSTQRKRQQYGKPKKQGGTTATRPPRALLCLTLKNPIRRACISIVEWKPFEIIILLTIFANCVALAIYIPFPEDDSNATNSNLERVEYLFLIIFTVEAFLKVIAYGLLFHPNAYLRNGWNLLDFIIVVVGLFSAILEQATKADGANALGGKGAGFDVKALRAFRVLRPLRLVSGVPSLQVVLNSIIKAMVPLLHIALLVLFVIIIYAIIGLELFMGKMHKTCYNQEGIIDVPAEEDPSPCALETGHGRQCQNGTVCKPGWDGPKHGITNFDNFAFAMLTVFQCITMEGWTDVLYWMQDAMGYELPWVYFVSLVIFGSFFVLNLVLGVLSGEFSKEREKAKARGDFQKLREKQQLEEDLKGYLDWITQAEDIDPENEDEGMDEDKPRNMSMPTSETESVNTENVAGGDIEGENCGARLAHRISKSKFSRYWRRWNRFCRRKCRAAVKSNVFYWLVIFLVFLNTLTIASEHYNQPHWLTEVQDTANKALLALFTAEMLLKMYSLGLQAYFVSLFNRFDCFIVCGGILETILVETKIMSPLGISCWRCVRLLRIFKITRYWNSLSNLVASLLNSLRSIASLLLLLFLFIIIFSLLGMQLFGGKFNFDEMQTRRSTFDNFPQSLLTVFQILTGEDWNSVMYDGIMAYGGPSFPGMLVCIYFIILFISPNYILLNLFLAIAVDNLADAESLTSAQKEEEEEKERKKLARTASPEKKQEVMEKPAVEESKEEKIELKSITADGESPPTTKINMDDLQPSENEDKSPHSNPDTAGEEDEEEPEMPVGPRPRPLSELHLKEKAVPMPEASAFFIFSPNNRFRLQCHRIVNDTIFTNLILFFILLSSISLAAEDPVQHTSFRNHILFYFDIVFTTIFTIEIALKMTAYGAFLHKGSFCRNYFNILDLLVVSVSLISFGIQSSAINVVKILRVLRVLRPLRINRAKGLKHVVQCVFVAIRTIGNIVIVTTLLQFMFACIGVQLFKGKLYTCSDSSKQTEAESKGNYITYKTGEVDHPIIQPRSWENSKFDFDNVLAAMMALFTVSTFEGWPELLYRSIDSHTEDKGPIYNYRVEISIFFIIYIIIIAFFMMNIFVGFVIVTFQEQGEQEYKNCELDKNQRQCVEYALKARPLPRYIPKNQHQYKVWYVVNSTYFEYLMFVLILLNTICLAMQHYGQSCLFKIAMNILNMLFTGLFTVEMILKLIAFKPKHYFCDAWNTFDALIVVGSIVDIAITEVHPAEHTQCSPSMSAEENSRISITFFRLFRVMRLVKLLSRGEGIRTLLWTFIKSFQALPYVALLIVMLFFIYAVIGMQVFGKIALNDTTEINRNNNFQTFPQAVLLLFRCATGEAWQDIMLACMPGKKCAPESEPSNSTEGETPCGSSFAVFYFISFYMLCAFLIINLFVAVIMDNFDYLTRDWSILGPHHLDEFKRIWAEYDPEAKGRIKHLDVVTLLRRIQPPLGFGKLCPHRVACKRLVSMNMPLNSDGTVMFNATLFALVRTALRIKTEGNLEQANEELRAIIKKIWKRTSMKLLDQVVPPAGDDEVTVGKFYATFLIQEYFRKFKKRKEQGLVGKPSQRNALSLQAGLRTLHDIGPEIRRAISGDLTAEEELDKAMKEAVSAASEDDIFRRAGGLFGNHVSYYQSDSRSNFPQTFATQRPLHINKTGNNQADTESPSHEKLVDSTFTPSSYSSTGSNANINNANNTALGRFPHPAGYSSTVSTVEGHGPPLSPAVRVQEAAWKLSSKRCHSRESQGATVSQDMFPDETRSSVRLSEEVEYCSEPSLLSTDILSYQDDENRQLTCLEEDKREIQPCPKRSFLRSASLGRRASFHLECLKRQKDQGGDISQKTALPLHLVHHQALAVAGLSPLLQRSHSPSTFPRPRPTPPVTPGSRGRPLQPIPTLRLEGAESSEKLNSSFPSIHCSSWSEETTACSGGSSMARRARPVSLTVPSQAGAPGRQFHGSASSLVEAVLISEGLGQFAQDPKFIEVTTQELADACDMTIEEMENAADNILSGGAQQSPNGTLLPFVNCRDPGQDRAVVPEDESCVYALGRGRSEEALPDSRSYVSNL
Cytochrome P450 2C19, sequence (P33261 whole entry): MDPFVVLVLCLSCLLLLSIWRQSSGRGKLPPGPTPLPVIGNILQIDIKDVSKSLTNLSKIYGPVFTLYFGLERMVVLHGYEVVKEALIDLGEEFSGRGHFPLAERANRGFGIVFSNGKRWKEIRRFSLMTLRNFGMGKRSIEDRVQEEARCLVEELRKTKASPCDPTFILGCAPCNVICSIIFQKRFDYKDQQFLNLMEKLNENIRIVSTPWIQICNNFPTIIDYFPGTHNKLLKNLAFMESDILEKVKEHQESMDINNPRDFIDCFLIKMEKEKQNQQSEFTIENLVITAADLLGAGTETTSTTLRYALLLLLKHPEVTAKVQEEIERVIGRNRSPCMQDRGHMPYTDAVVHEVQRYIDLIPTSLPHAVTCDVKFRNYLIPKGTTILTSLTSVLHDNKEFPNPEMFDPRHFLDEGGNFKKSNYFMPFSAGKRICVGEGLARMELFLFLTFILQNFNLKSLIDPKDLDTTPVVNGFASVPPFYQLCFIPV

Consider `C[C@H](CN1CCC[C@@H]1C)NC(=O)c1ccc(-c2noc(C(F)(F)F)n2)cc1`, for which the half-maximal inhibitory concentration (IC50) in series [1] was 22 µM; at Cytochrome P450 2C19, greater than 50 µM; at Cytochrome P450 2D6, greater than 50 µM. In addition, the solubility kinetic in series [2] is 166 µM (≈ 63.5 µg/mL). For the same molecule, the inhibition in series [3] is greater than 80%. Besides, the inhibition at 2 h, 10 µM in [4] was greater than 50%. For the same molecule, the Kd in series [5] was greater than 5 µM. Also, in series [6], the Stabilty result is “Stable”. The molecule further had a clearance in series [7] of 70 mL/min/kg. The time of peak concentration (Tmax) in series [8] amounted to 30 min. Further, the Activity result is reported as “Toxic” in [9]; “Toxic” in [10]; “Non-Toxic” in [11]; “Non-Toxic” in series [12]; “Non-Toxic” in series [13]; “Non-Toxic” in series [14]. Besides, the Activity entry in series [15], in [16] and in [17] was “Non-Toxic” throughout.
